Laboratory results taken from ChEMBL document CHEMBL3272165, “Cycloalkanoindoles. 2. 1-Alkyl-1,2,3,4-tetrahydrocarbazole-1-ethanamines and related compounds. Potential antidepressants” (J Med Chem, 1976).

How the values were obtained:
[1] = Acute toxicity in ip dosed albino mouse assessed as mortality measured for 5 days; format: organism-based; settings: in vivo
Outline: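 Graded intraperitoneal doses, five animals per group; approximate LD50 estimated from mortality recorded over the 5 days after dosing.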

[2] = tested on: Mus musculus; experiment: Antidepressant activity in ip dosed mouse assessed as prevention of reserpine-induced ptosis; format: functional
Outline: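 Mice dosed ip with test compound; reserpine given to induce ptosis (adapted Petersen et al. method). The percentage of mice with ptosis prevented was recorded. ED50 (mg/kg) derived by the Finney method.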

[3] = tested on: Rattus norvegicus; experiment: Antidepressant activity in ip dosed rat assessed as prevention of tetrabenazine-induced ptosis; format: functional
Outline: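 Rats dosed ip; tetrabenazine used to induce ptosis (modified Giurgea et al. method). ED50 (mg/kg) derived by the Finney method from prevention of ptosis.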

| Compound | LD50 at 120 h [1] [mg/kg] | ED50 [2] [mg/kg] | ED50 [3] [mg/kg] |
| --- | --- | --- | --- |
| Br.CCn1c2c(c3ccccc31)CCCC2(CC)CCN(C)C (centres undefined) | 175 | 0.7 |  |
| CCn1c2c(c3cc(Cl)ccc31)CCCC2(C)CCN(C)C.Cl (centres undefined) |  | 0.19 |  |
| CCc1cccc2c3c(n(CC)c12)C(C)(CCN(C)C)CCC3.O=C(O)/C=C/C(=O)O (centres undefined) |  | 19 |  |
| CN(C)CCC1(C)CCCc2c1n(C)c1ccccc21.Cl (centres undefined) | 125 | 0.8 |  |
| CCCn1c2c(c3ccccc31)CCCC2(C)CCN(C)C.Cl (centres undefined) | 125 | 0.4 |  |
| CCn1c2c(c3ccccc31)CCCC2(C)CCN(C)C.Cl (centres undefined) | 125 | 0.12 | 3.3 |
| CCn1c2c(c3ccccc31)CCCC2(C)CCNC.Cl (centres undefined) | 125 | 1.6 |  |
| CN(C)CCC1CCCc2c1n(C)c1ccccc21.Cl (centres undefined) | 125 | 5 |  |
| CN(C)CC1CCCc2c1[nH]c1ccc(Cl)cc21 (centres undefined) |  | > 30 |  |
| Br.CCn1c2c(c3ccccc31)CCC2(C)CCN(C)C (centres undefined) |  | 0.75 |  |
| CCn1c2c(c3ccccc31)CCCCC2(C)CCN(C)C.Cl (centres undefined) | 85 | 0.27 |  |
| CN(C)CCC=C1c2ccccc2CCc2ccccc21 [AMITRIPTYLINE] | 94 | 4.7 | 37 |
| CN(C)CCCN1c2ccccc2CCc2ccccc21 [IMIPRAMINE] |  | 6 | 22.6 |
